Measured values as given in ChEMBL document CHEMBL4428023, “1,4-Dihydropyridines Active on the SIRT1/AMPK Pathway Ameliorate Skin Repair and Mitochondrial Function and Exhibit Inhibition of Proliferation in Cancer Cells” (J Med Chem, 2016).
Calls of active or inactive are those of the source. No cut-off for these calls is given here.

How the values were obtained:
[1] = tested on: C2C12; assay: Activation of AMPK/SIRT1 in mouse C2C12 cells assessed as increase in mitochondrial density at 30 uM after 16 hrs by Mitotracker Green staining-based confocal microscopy; format: cell-based
Method in brief: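 Murine C2C12 myoblasts plated on coverslips and grown overnight at 37 °C, 5% CO2. Then switched to serum-free HBSS, pH 7.4, and treated 16 h at 30 µM, alone or with 5 µM compound C or EX-527. Mitotracker Green (200 nM final) added for the last 30 min. Cells fixed in 4% paraformaldehyde, permeabilized and imaged by confocal microscopy, with settings fixed on untreated cells. Plate fluorescence also quantified.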

[2] = tested on: HaCaT; assay: Activation of AMPK/SIRT1 in human HaCaT cells assessed as nitric oxide production at 1 uM incubated for 1 hr by DAF-2D staining-based fluorescence assay; format: cell-based
Method in brief: (§1)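 HaCaT keratinocytes grown in DMEM with 10% FBS and antibiotics. Cells treated 1 h (single-point 1 µM; dose-response at 5, 25, 50 µM). 5 µM DAF-2D added to complete medium. Cells then washed in PBS, trypsinized and analysed by flow cytometry for DAF fluorescence (ex 485/em 538 nm). Read-out is % DAF-positive cells relative to DMSO control.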

[3] = tested on: C2C12; assay: Activation of AMPK/SIRT1 in mouse C2C12 cells assessed as increase in mitochondrial density at 30 uM after 16 hrs by Mitotracker Green staining-based confocal microscopy in presence of EX-527; format: cell-based
Method in brief: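 C2C12 myoblasts plated overnight, then in serum-free HBSS pH 7.4 and treated 16 h at 30 µM, alone or with 5 µM inhibitor (EX-527 or compound C). Mitotracker Green at 200 nM final was added for the last 30 min. Cells were fixed in 4% paraformaldehyde, permeabilized with Triton X-100 and imaged by confocal microscopy with fixed settings. Alternatively, mitochondrial fluorescence was quantified in plates.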

[4] = tested on: HaCaT; assay: Activation of AMPK/SIRT1 in human HaCaT cells assessed as nitric oxide production incubated for 1 hr by DAF-2D staining-based fluorescence assay; format: cell-based; method in brief: as §1
[5] = target: T1, NAD-dependent protein deacetylase sirtuin-1 (Homo sapiens) (UniProt Q96EB6); assay: Activation of full-length GST-tagged recombinant human SIRT1 assessed as enzyme activity obtained without subtraction of intrinsic fluorescence using p53-based untagged peptide as substrate at 50 uM after 30 mins by SIRTainty assay
T1 sequence (whole entry): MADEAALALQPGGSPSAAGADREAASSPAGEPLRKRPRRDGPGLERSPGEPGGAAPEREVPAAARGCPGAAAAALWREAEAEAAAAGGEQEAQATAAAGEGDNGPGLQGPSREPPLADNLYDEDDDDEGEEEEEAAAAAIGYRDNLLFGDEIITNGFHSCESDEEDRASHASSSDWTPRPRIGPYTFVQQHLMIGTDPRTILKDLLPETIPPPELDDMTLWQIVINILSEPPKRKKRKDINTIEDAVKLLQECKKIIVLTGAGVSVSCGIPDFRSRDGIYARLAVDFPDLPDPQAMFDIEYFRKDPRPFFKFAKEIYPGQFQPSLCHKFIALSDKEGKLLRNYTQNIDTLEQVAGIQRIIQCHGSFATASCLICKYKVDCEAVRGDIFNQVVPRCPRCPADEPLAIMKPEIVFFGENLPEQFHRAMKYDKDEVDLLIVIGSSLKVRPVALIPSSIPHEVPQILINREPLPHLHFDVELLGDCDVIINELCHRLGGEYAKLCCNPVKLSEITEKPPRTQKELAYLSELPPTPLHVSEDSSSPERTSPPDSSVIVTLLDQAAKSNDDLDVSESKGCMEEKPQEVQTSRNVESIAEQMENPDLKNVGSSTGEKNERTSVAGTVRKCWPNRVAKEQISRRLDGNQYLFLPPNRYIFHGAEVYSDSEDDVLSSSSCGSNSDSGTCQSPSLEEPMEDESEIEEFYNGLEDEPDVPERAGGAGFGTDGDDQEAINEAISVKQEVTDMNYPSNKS

[6] = tested on: HCT-116; assay: Antiproliferative activity against human HCT116 cells assessed as cell viability after 72 hrs by MTT assay; format: functional, cell-based; conditions: HCT-116, 72 h
Method in brief: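 Cells grown in RPMI with 10% fetal calf serum and penicillin, seeded in sextuplicate at 3 × 10^3 cells/well. After 24 h, cells were exposed 72 h to 5–200 µM. Viability was measured by MTT and expressed as treated/untreated × 100. IC50 was calculated from three independent experiments, reported as mean ± SD.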

[7] = tested on: Mus musculus; assay: Wound healing activity in CD1 mouse assessed as decrease in epithelial gap at 1 uM administered topically on wound everyday for 14 days by biopsy punch assay; format: functional, organism-based
Method in brief: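 Male CD1 mice, 8 weeks old, anaesthetized i.p. with medetomidine 1 mg/kg plus ketamine 75 mg/kg, then biopsy-punch wounded. Compound (1 µM) in 20 µL saline applied directly to the wound daily for 14 days; solvent-treated group as control. Epithelial gap and % wound closure followed over time.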

CCOC(=O)C1=CN(C(=O)c2ccccc2)C=C(C(=O)OCC)C1c1ccccc1
Activity [1]: Active
Activity [2]: Active
Activity [3]: inactive
Activity [4]: Dose-dependent effect
Activity [5]: 244%
IC50 [6]: 62 µM
Activity [7]: Active
